Active and inactive are the calls of the source. The calls are words filed in the database; no cut-off is given here.
What was measured:
Assay type in all cases: functional, cell-based
[1] = biological target: T1, Adenosine receptor A1 (Homo sapiens) (UniProt P30542); assay: Agonist activity at human A1 receptor expressed in CHO cells assessed as enhancement of R-PIA mediated ERK1/2 phosphorylation at 3 uM after 5 mins by Alpha-Screen assay
T1 sequence (whole entry): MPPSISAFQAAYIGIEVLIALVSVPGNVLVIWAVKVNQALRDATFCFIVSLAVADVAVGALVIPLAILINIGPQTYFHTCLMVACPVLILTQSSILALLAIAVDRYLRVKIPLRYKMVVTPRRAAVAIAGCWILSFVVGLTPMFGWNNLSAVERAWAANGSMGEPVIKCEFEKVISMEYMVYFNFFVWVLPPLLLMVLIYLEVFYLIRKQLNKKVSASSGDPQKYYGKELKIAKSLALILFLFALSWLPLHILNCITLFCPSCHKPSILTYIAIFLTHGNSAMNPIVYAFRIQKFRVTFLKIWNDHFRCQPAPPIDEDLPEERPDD
In short: (§1)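 Flp-In CHO cells stably expressing human A1R, 30000/well, serum-starved overnight, then 1 U/mL ADA for 30 min. Test compound (3 or 10 μM) added 5 min before an EC50 concentration of R-PIA (determined same day), then a further 5 min at 37 °C. pERK1/2 read by SureFire AlphaScreen. Mean of two to three experiments in triplicate.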

[2] = biological target: T1, Adenosine receptor A1 (Homo sapiens); assay: Agonist activity at human A1 receptor expressed in CHO cells assessed as enhancement of R-PIA mediated ERK1/2 phosphorylation at 10 uM after 5 mins by Alpha-Screen assay; in short: as §1
[3] = biological target: T1, Adenosine receptor A1 (Homo sapiens); assay: Agonist activity at human A1 receptor expressed in CHO cells assessed as stimulation of ERK1/2 phosphorylation at 3 to 10 uM after 5 mins by Alpha-Screen assay
In short: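 Flp-In CHO cells stably expressing human A1R, serum-starved overnight and pretreated with 1 U/mL ADA for 30 min. Compound (3 and 10 μM) applied alone, 5 min at 37 °C. Intrinsic agonism measured as ERK1/2 phosphorylation by SureFire AlphaScreen, with 3% FBS as positive control. Two to three experiments in triplicate.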

[4] = biological target: T1, Adenosine receptor A1 (Homo sapiens); assay: Positive allosteric modulation at human A1 receptor expressed in CHO cells assessed as inhibition of forskolin-stimulated cAMP accumulation after 30 mins by Alpha-Screen assay
In short: (§2)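 Serum-starved CHO-FlpIn hA1R cells were preincubated 30 min in phenol red-free DMEM with 0.1% BSA, 1 U/mL ADA and 500 μM IBMX. They were then treated with 10 μM forskolin plus R-PIA and/or modulator for 30 min at 37 °C, and cAMP was read by AlphaScreen. Data were normalized to 10 μM forskolin and fitted to an operational model of allosterism. Three experiments in duplicate.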

[5] = biological target: T1, Adenosine receptor A1 (Homo sapiens); assay: Positive allosteric modulation at human A1 receptor expressed in CHO cells assessed as enhancement of R-PIA-mediated inhibition of forskolin-stimulated cAMP accumulation after 30 mins by Alpha-Screen assay; in short: as §2

Activity [1] [%] | Activity [2] [%] | Activity [3] | Activity [4] | Activity [5] | SMILES
90 | 84 | – | – | – | Nc1scc(-c2cc(C(F)(F)F)cc(C(F)(F)F)c2)c1C(=O)c1cccc(C(F)(F)F)c1
77 | 73 | Active | Active | Active | Cc1sc(N)c(C(=O)c2ccccc2)c1-c1cccc(C(F)(F)F)c1
93 | 94 | – | – | – | Nc1scc(-c2cccc(C(F)(F)F)c2)c1C(=O)c1cccc(C(F)(F)F)c1
86 | 87 | – | – | – | Cc1ccc(C(=O)c2c(-c3cc(C(F)(F)F)cc(C(F)(F)F)c3)csc2N)cc1
83 | 95 | – | – | – | Cc1sc(N)c(C(=O)c2ccccc2)c1-c1cc(C(F)(F)F)cc(C(F)(F)F)c1
90 | 86 | – | – | – | Cc1sc(N)c(C(=O)c2cccc(C(F)(F)F)c2)c1-c1cccc(C(F)(F)F)c1
84 | 88 | – | – | – | Cc1sc(N)c(C(=O)c2ccc(Cl)cc2)c1-c1cc(C(F)(F)F)cc(C(F)(F)F)c1
88 | 88 | – | – | – | Nc1scc(-c2cccc(C(F)(F)F)c2)c1C(=O)c1ccc(Cl)c(Cl)c1
90 | 90 | – | – | – | Nc1scc(-c2cc(C(F)(F)F)cc(C(F)(F)F)c2)c1C(=O)c1ccc(Cl)c(Cl)c1
84 | 84 | – | – | – | Cc1sc(N)c(C(=O)c2cccc(C(F)(F)F)c2)c1-c1cc(C(F)(F)F)cc(C(F)(F)F)c1
73 | 75 | – | – | – | Cc1sc(N)c(C(=O)c2ccc(Cl)c(Cl)c2)c1-c1cccc(C(F)(F)F)c1
94 | 94 | Active | – | Active | Cc1sc(N)c(C(=O)c2ccc(Cl)cc2)c1-c1cccc(C(F)(F)F)c1
86 | 90 | – | – | – | Cc1ccc(C(=O)c2c(N)sc(C)c2-c2cccc(C(F)(F)F)c2)cc1
85 | 83 | – | – | – | Cc1ccc(C(=O)c2c(-c3cccc(C(F)(F)F)c3)csc2N)cc1
92 | 80 | – | – | – | Cc1ccc(C(=O)c2c(N)sc(C)c2-c2cc(C(F)(F)F)cc(C(F)(F)F)c2)cc1
78 | 84 | – | – | – | Cc1sc(N)c(C(=O)c2ccc(Cl)c(Cl)c2)c1-c1cc(C(F)(F)F)cc(C(F)(F)F)c1

Source: ChEMBL document CHEMBL2086362, “Synthesis and characterization of novel 2-amino-3-benzoylthiophene derivatives as biased allosteric agonists and modulators of the adenosine A(1) receptor” (J Med Chem, 2012)
